Measurements collected from several papers.
Protocols differ between the studies behind these lines.
Observed: cell growth or viability

Cc1cccc(-n2ncc(Br)c(Br)c2=O)c1
IC50 (NCI-H2444; resazurin; 96 h): 0.31 µM

O=C(N/N=C/c1c(O)ccc2ccccc12)c1cc(-c2ccc3ccccc3c2)n[nH]1
IC50 (1205Lu; MTS; 48 h): 5.8 µM

COc1cccc2c1C(=O)c1c(O)c3c(c(O)c1C2=O)C[C@@](O)(C(=O)CO)C[C@@H]3O[C@H]1C[C@H](N)[C@H](O)[C@H](C)O1
IC50 (4T1.2; MTT; 48 h): 0.272 µg/mL

Cc1[nH]c(/C=C2\C(=O)Nc3ccc(S(=O)(=O)N(C)c4cccc(Cl)c4)cc32)c(C)c1C(=O)N1CCN(C)CC1
IC50 (BJ; 72 h): 5.19 µM

C[C@@H](Oc1cc(-c2cnn(C3CCNCC3)c2)cnc1N)c1c(Cl)ccc(F)c1Cl
IC50 (SW-1736; MTT; 72 h): 2.5 µM

C[C@H]1O[C@@H](n2cc(F)c(=O)[nH]c2=O)[C@H](O)[C@@H]1O
IC50 (IOSE-144; CCK-8; 48 h): 16.5 µM

COc1cc(Nc2nccc(-c3cnn4nc(OC)ccc34)n2)cc(C(F)(F)F)c1
IC50 (HuTu80; ATP luminescence): 0.15 µM

CC(=O)O[C@H]1C(=O)[C@@]2(C)[C@H]([C@H](OC(=O)c3ccccc3)[C@]3(O)C[C@H](OC(=O)[C@H](O)[C@@H](NC(=O)c4ccccc4)c4ccccc4)C(C)=C1C3(C)C)[C@]1(OC(C)=O)CO[C@@H]1C[C@@H]2O
IC50 (LN-18): 1 µg/mL

COc1cc(N2CCC(N3CCN(C)CC3)CC2)ccc1Nc1ncc(Cl)c(Nc2ccccc2S(=O)(=O)C(C)C)n1
IC50 (BJ; 72 h): 0.9 µM

Oc1ccc(Nc2nc(-c3ccc(Cl)cc3)cs2)cc1
IC50 (1205Lu; MTS; 24 h): > 100 µM

C[C@H]1[C@@H](O)O[C@@H]2O[C@@]3(C)CC[C@H]4[C@H](C)CC[C@@H]1[C@@]24OO3
IC50 (IOSE-144; CCK-8; 48 h): > 50 µM

COc1cc2c(Oc3ccc(NC(=O)C4(C(=O)Nc5ccc(F)cc5)CC4)cc3F)ccnc2cc1OCCCN1CCOCC1
IC50 (BJ; 72 h): 0.18 µM
